Source: ChEMBL document CHEMBL1129303, “Potent human immunodeficiency virus type 1 protease inhibitors that utilize noncoded D-amino acids as P2/P3 ligands” (J Med Chem, 1996)
Where “and” joins values, the source holds several entries; their conditions need not be identical. Equal entries are not always repeated.

Assays:
CCRF-CEM [1] = assay: Antiviral activity against CEM cells; assay type: functional, cell-based; settings: Homo sapiens
CCRF-CEM [2] = assay: In vitro inhibitory activity against replication of HIV type-1 virus in CEM cells; assay type: functional, cell-based; settings: Homo sapiens
[3] = Maximum plasma concentration in rat upon oral administration of 40 mg/kg; assay type: ADME, organism-based; set-up: dose 40 mg/kg, route oral
Method in brief: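 Fasted (16-18 h) Harlan Sprague-Dawley rats, jugular cannula implanted ≥48 h earlier, gavaged 40 mg/kg in acacia/Tween emulsion, n=2. Plasma from 0-4 h blood draws diluted 1:49 and assayed by HIV protease cleavage of FITC-labelled peptide (5 h, 37 °C, MES pH 5.5) with HPLC quantitation. Inhibitory activity read against a standard curve of parent compound; Cmax is the peak.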

MT2 = assay: Antiviral activity against MT-2 cells; assay type: functional, cell-based; settings: Homo sapiens
[4] = biological target: Human immunodeficiency virus type 1 protease (Human immunodeficiency virus 1, UniProt Q72874); assay: Inhibitory activity against HIV-1 protease

| SMILES | IC50 (CCRF-CEM [1]) | IC50 (CCRF-CEM [2]) | Cmax [3] | IC50 (MT2) | IC50 [4] |
| --- | --- | --- | --- | --- | --- |
| CC(C)(C)NC(=O)c1ccccc1C[C@@H](O)[C@H](Cc1ccccc1)NC(=O)[C@H](CS(=O)(=O)c1ccc(Cl)cc1)NS(C)(=O)=O | 138 nM | 16 nM | < 300 ng/mL | 24 nM | 0.34 nM |
| CC(C)(C)NC(=O)c1ccccc1C[C@@H](O)[C@H](Cc1ccccc1)NC(=O)[C@H](CS(=O)(=O)c1ccccc1)NS(C)(=O)=O | 72 nM | 83 nM | < 300 ng/mL | 176 nM | 5.7 nM |
| CC(C)(C)NC(=O)c1ccccc1C[C@@H](O)[C@H](Cc1ccccc1)NC(=O)[C@H](CSc1ccc(C(F)(F)F)cc1)NS(C)(=O)=O | 2930 nM | – | – | 5910 nM | 170 nM |
| CC(C)(C)NC(=O)c1ccccc1C[C@@H](O)[C@H](Cc1ccccc1)NC(=O)[C@H](CS(=O)(=O)c1ccc(C(F)(F)F)cc1)NS(C)(=O)=O | 204 nM | 646 nM | < 300 ng/mL | 450 nM | 2 nM |
| CC(=O)N[C@@H](CSc1ccccc1)C(=O)N[C@@H](Cc1ccccc1)[C@H](O)Cc1ccccc1C(=O)NC(C)(C)C | 5400 nM | – | – | 11300 nM | 220 nM |
| CC(C)(C)NC(=O)c1ccccc1C[C@@H](O)[C@H](Cc1ccccc1)NC(=O)[C@H](CSCc1ccccc1)NS(C)(=O)=O | 1650 nM | – | – | 926 nM | 14.7 nM |
| COc1ccc(SC[C@H](NS(C)(=O)=O)C(=O)N[C@@H](Cc2ccccc2)[C@H](O)Cc2ccccc2C(=O)NC(C)(C)C)cc1 | 1800 nM | – | – | 1910 nM | 16 nM |
| CC(C)(C)NC(=O)c1ccccc1C[C@@H](O)[C@H](Cc1ccccc1)NC(=O)[C@H](CS(=O)(=O)c1cccc2ccccc12)NS(C)(=O)=O | < 0.5 nM | 49 nM | – | 8.8 nM | 0.44 nM |
| CC(C)(C)NC(=O)c1ccccc1C[C@@H](O)[C@H](Cc1ccccc1)NC(=O)[C@H](CS(=O)(=O)c1ccc2ccccc2n1)NS(C)(=O)=O | < 0.5 nM | 12 nM | < 100 ng/mL | 5 nM | 0.3 nM |
| CC(C)(C)NC(=O)c1ccccc1C[C@@H](O)[C@H](Cc1ccccc1)NC(=O)[C@H](C[S+]([O-])c1ccccn1)NS(C)(=O)=O (stereo partly drawn) | 330 nM | 474 nM | < 200 ng/mL | 770 nM | 19.3 nM and 7.9 nM |
| CC(C)(C)NC(=O)c1ccccc1C[C@@H](O)[C@H](Cc1ccccc1)NC(=O)[C@H](CSc1ccccn1)NS(C)(=O)=O | – | – | – | – | 910 nM |
| CC(C)(C)NC(=O)c1ccccc1C[C@@H](O)[C@H](Cc1ccccc1)NC(=O)[C@H](CS(=O)(=O)c1ccc(F)cc1)NS(C)(=O)=O | 59 nM | 32 nM | < 300 ng/mL | 440 nM | 0.77 nM |
| CC(C)(C)NC(=O)c1ccccc1C[C@@H](O)[C@H](Cc1ccccc1)NC(=O)[C@H](C[S+]([O-])c1ccc(C(F)(F)F)cc1)NS(C)(=O)=O (stereo partly drawn) | 53 nM | – | < 200 ng/mL | 116 nM | 2.3 nM |
| CC(=O)N[C@@H](C[S+]([O-])c1ccc2ccccc2n1)C(=O)N[C@@H](Cc1ccccc1)[C@H](O)Cc1ccccc1C(=O)NC(C)(C)C (stereo partly drawn) | 72 nM | – | – | 180 nM | 0.25 nM |
| CC(C)(C)NC(=O)c1ccccc1C[C@@H](O)[C@H](Cc1ccccc1)NC(=O)[C@H](CSc1ccc2ccccc2n1)NS(C)(=O)=O | 5400 nM | – | – | 6440 nM | 60 nM |
| CCC(=O)N[C@@H](CC(=O)OCc1ccccc1)C(=O)N[C@@H](Cc1ccccc1)[C@H](O)Cc1ccccc1C(=O)NC(C)(C)C | 5200 nM | – | – | 9880 nM | 73 nM |
| CC(C)(C)NC(=O)c1ccccc1C[C@@H](O)[C@H](Cc1ccccc1)NC(=O)[C@H](C[S+]([O-])c1ccc(F)cc1)NS(C)(=O)=O (stereo partly drawn) | 165 nM | – | 2200 ng/mL | 900 nM | 0.38 nM |
| CC(=O)N[C@@H](CS(=O)(=O)c1ccc2ccccc2n1)C(=O)N[C@@H](Cc1ccccc1)[C@H](O)Cc1ccccc1C(=O)NC(C)(C)C | – | 59 nM | – | – | 0.28 nM |

| SMILES | IC50 (CCRF-CEM [1]) | IC50 (CCRF-CEM [2]) | Cmax [3] | IC50 (MT2) | IC50 [4] |
| --- | --- | --- | --- | --- | --- |
| COc1ccc(S(=O)(=O)C[C@H](NS(C)(=O)=O)C(=O)N[C@@H](Cc2ccccc2)[C@H](O)Cc2ccccc2C(=O)NC(C)(C)C)cc1 | 54 nM | 107 nM | < 300 ng/mL | 150 nM | 2.4 nM |
| CC(C)(C)NC(=O)c1ccccc1C[C@@H](O)[C@H](Cc1ccccc1)NC(=O)[C@H](CSc1cccc2ccccc12)NS(C)(=O)=O | 270 nM | 323 nM | – | 760 nM | 1.2 nM |
| CC(=O)N[C@@H](CS(=O)(=O)c1ccccc1)C(=O)N[C@@H](Cc1ccccc1)[C@H](O)Cc1ccccc1C(=O)NC(C)(C)C | 815 nM | – | – | 820 nM | 20 nM |
| CC(C)(C)NC(=O)c1ccccc1C[C@@H](O)[C@H](Cc1ccccc1)NC(=O)[C@H](CSc1ccc(F)cc1)NS(C)(=O)=O | 2130 nM | – | – | 2880 nM | 4.4 nM |
| CC(C)(C)NC(=O)c1ccccc1C[C@@H](O)[C@H](Cc1ccccc1)NC(=O)[C@H](C[S+]([O-])c1ccccc1)NS(C)(=O)=O (stereo partly drawn) | 100 nM | – | – | 500 nM | 1.9 nM |
| CC(C)(C)NC(=O)c1ccccc1C[C@@H](O)[C@H](Cc1ccccc1)NC(=O)[C@H](CS(=O)(=O)Cc1ccccc1)NS(C)(=O)=O | 800 nM | – | – | 730 nM | 19.4 nM |
| CC(C)(C)NC(=O)c1ccccc1C[C@@H](O)[C@H](Cc1ccccc1)NC(=O)[C@H](CSc1ccccc1)NS(C)(=O)=O | 4370 nM | – | – | 2750 nM | 44 nM |
| CC(=O)N[C@@H](CS(=O)(=O)c1ccc2ccccc2c1)C(=O)N[C@@H](Cc1ccccc1)[C@H](O)Cc1ccccc1C(=O)NC(C)(C)C | 11 nM | – | < 100 ng/mL | 31 nM | 0.32 nM |
| CC(C)(C)NC(=O)c1ccccc1C[C@@H](O)[C@H](Cc1ccccc1)NC(=O)[C@H](CSc1ccc2ccccc2c1)NS(C)(=O)=O | 530 nM | – | – | 800 nM | 1.8 nM |
| CC(C)(C)NC(=O)c1ccccc1C[C@@H](O)[C@H](Cc1ccccc1)NC(=O)[C@@H](N)CC(=O)OCc1ccccc1 | – | – | – | – | > 1000 nM |
| Cn1nnnc1SC[C@H](NS(C)(=O)=O)C(=O)N[C@@H](Cc1ccccc1)[C@H](O)Cc1ccccc1C(=O)NC(C)(C)C | 6680 nM | – | – | 9260 nM | 17.5 nM |
| CC(C)(C)NC(=O)c1ccccc1C[C@@H](O)[C@H](Cc1ccccc1)NC(=O)[C@H](C[S+]([O-])c1cccc2ccccc12)NS(C)(=O)=O (stereo partly drawn) | < 0.5 nM | 0.8 nM | < 250 ng/mL | 6 nM | 0.45 nM |
| CC(C)(C)NC(=O)c1ccccc1C[C@@H](O)[C@H](Cc1ccccc1)NC(=O)[C@H](CS(=O)(=O)c1ccccn1)NS(C)(=O)=O | – | – | – | – | 22 nM |
| CC(=O)N[C@@H](CSc1ccc2ccccc2n1)C(=O)N[C@@H](Cc1ccccc1)[C@H](O)Cc1ccccc1C(=O)NC(C)(C)C | – | – | – | – | 14.7 nM |
| CCCC(=O)N[C@@H](CC(=O)OCc1ccccc1)C(=O)N[C@@H](Cc1ccccc1)[C@H](O)Cc1ccccc1C(=O)NC(C)(C)C | 8700 nM | – | – | 24200 nM | 323 nM |
| CC(C)(C)NC(=O)c1ccccc1C[C@@H](O)[C@H](Cc1ccccc1)NC(=O)[C@H](C[S+]([O-])c1ccc2ccccc2c1)NS(C)(=O)=O (stereo partly drawn) | < 0.5 nM | 6.7 nM | 330 ng/mL | 4.3 nM | 3.5 nM |
| Cn1nnnc1[S+]([O-])C[C@H](NS(C)(=O)=O)C(=O)N[C@@H](Cc1ccccc1)[C@H](O)Cc1ccccc1C(=O)NC(C)(C)C (stereo partly drawn) | – | 5010 nM | 490 ng/mL | – | 2.1 nM |
| CC(C)(C)NC(=O)c1ccccc1C[C@@H](O)[C@H](Cc1ccccc1)NC(=O)C(CS(=O)(=O)c1ccc2ccccc2n1)NS(C)(=O)=O (stereo partly drawn) | 2060 nM | 5780 nM | – | 3030 nM | 2.8 nM |
